Screening data (PubChem BioAssay)
Mdm2 MdmX PPI – human Mdm2/MdmX binding inhibition. 3% of 330,000 active. AID 485346. SaOS-2 split-luciferase Mdm2/MdmX complementation, luminescence. inhibition, % at 8 µM;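 active = inhibition of at least 50% at 8 µM in the primary screen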
Target sequence (O15151 whole entry, looked up): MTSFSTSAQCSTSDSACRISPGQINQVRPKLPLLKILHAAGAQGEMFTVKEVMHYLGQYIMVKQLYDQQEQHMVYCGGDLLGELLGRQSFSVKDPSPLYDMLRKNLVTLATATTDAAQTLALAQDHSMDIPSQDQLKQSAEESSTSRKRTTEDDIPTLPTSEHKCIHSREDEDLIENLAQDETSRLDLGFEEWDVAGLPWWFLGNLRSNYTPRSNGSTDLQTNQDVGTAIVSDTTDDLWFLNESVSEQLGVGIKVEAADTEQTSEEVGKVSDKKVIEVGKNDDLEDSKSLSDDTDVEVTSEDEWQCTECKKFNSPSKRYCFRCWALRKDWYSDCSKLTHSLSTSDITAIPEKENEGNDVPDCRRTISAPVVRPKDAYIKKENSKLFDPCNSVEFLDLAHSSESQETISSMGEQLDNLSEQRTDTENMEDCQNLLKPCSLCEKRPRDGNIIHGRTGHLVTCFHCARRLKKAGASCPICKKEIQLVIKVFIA
Target sequence (Q00987 whole entry, looked up): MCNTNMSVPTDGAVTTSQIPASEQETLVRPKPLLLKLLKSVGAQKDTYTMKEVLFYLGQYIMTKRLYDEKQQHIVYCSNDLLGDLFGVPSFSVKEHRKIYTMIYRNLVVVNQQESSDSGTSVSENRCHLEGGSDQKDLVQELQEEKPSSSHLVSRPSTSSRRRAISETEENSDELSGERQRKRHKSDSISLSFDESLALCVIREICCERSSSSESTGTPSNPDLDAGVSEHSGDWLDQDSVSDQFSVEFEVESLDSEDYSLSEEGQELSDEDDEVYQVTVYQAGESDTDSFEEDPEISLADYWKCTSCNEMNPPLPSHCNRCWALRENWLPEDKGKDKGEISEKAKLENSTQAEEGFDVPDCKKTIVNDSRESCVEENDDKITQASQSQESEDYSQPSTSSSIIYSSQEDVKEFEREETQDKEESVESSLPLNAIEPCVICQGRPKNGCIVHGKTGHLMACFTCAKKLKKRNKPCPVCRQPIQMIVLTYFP
SKKanGAS inh – blocks kanamycin growth of S. pyogenes SKKanGAS strain; BacTiter-Glo, 6 h; inhibition, % at 7.5 µM; 1.3% of 300,000 active;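 active = mean replicate score, as percent of positive control median, at least 50; inconclusive = mean below 50 but one replicate at or above 50; inactive = mean and every replicate below 50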;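 note: strain carries kanamycin resistance gene driven by streptokinase promoter and grows in 40 µg/ml kanamycin; loss of luminescence reflects streptokinase promoter inhibition or plain growth inhibition; 0% = median of DMSO wells and 100% = positive control at its reference dose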
Beta apoptosis – blocks beta cell apoptosis; INS-1E cytokine-induced death, ATP luminescence, 48 h; percent of positive-control rescue, neutral wells zero; protection from apoptosis, % (test concentration not listed); 0.8% of 300,000 active; AID 435005;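 active = Every replicate reaches about 75%, or at least half do and their mean reaches it too, limit read from the data; inconclusive = At least half of replicates reach the limit but their mean does not; inactive = Under half of replicates reach the limit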;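 note: 0% = cytokine-treated negative control wells and 100% = positive control rescue; higher means more ATP so stronger rescue from cytokine killing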
Lmaj promast – inhibitors of Leishmania major promastigote growth; inhibition, % at 10 µM; Leishmania major promastigotes, resazurin fluorescence viability; 9% of 200,000 active; in the data active = inhibition above about 50%;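 note: promastigotes grown with compound for 44 hours at 28 °C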
CSC inhib – cancer stem cell inhibition | cancer stem cell-like cells viability, luminescence | inhibition, % at 7.5 µM | 1.1% of 300,000 active | AID 2717; in the data active = inhibition above about 75%; inconclusive = no clear call, values can overlap the other calls; tested in HMLE shEcad cells
T cruzi repl – blocks replication of Trypanosoma cruzi. T. cruzi beta-gal in NIH3T3, luminescence, 90 h. inhibition, % (concentration not given with the values). 1.4% of 300,000 active;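 active = mean inhibition across valid replicates above about 55%, limit read from the data; inconclusive = mean below that limit but half or more replicates reach it; inactive = mean below it, under half of replicates reach it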;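 note: signal also drops with host cell toxicity which is not excluded here; 0% = plate median of DMSO wells and 100% = zero luminescence signal; higher percent means less beta-gal luminescence so fewer parasites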
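assay system = mouse NIH/3T3 fibroblasts infected with β-gal-expressing T. cruzi Tulahuen C4 | input = 5,000 NIH/3T3 host cells per well | buffer or medium = DMEM plus 2% FBS | timing = 3 h host attachment, then at least 90 h co-culture | measured by = GalScreen luminescence, 60 min | evaluation = luminescence reflecting intracellular parasite burden, expressed as percent inhibition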
Mdm2 MdmX conf – confirmation of human Mdm2/MdmX interaction inhibitors; shares compounds with Mdm2 MdmX PPI; Mdm2-MdmX binding, luminescent assay; inhibition, % at 8 µM; 55% of 10,000 active; in the data active = inhibition above about 40%
Full FLuc ctr – full-length luciferase inhibition in Mdm2/MdmX counter-screen; shares compounds with Mdm2 MdmX PPI; SaOS-2 full-length luciferase counterscreen, luminescence; inhibition, % at 8 µM; 77% of 6,200 active;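 active = mean inhibition at 8 µM reaching about 37%, which flags the compound as non-specific, limit read from the data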;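 note: p53-null SaOS-2 cells with luciferase driven by a doxycycline-inducible promoter; compound on cells about two nights before reading with doxycycline added after day one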
The depositor's hits bear a star; ? = inconclusive; . = no result given. In the library only some 9.4% were active in any assay of this set; here they are far more common.

SMILES | Mdm2 MdmX PPI | SKKanGAS inh | Beta apoptosis | Lmaj promast | CSC inhib | T cruzi repl | Mdm2 MdmX conf | others
CCSc1nnc(NC(=O)CN2C(=O)N(C)C3(CCCCC3)C2=O)s1 | 5 | . | . | . | . | . | .
CCCC12CN3CCN(CC(C3)/C1=N\NC(=O)c1ccc(C(C)(C)C)cc1)C2 | 1 | 17 | 8 | -5 | -10 | -11 | .
CCOc1ccccc1NC(=O)CN(c1ccc(OC)cc1)S(=O)(=O)c1c(C)noc1C | 58* | 0 | 7 | 31 | 58 | -7 | 56* | Full FLuc ctr=60*
CCOc1cc(/C=C(\C#N)C(=O)NCC2CCCO2)ccc1OCC(N)=O (stereo not given) | 15 | -18 | 0 | 3 | 0 | -13 | .
CC1(c2ccccc2)NC(=O)N(CC(=O)N(c2ccccc2)C2CCS(=O)(=O)C2)C1=O (stereo not given) | 5 | . | -17 | . | -20 | . | .
Cc1nc(C(=O)N2CCc3c([nH]c4ccccc34)C2c2ccccn2)cs1 (stereo not given) | 20 | -1 | . | 9 | -14 | 2 | .
CN1CCN(c2ccccc2NC(=S)NC(=O)c2cc3ccccc3o2)CC1 | 92* | 9 | -4 | . | 1 | -12 | 18
C=CCC[C@H](Cc1ccc(F)cc1)C(=O)OC[C@@H](NC(=O)[C@@H](CC=C)CC(=O)N(CCO)Cc1ccccc1)C(C)(C)C | 50* | . | 4 | . | 51 | . | 15
COc1cc2c(cc1OC)C(c1cccs1)N(C(=O)c1cccnc1)CC2 (stereo not given) | 56* | 1 | 8 | 0 | 2 | -33 | 58* | Full FLuc ctr=73*
Cc1ccc(S(=O)(=O)NCCC(=O)NNC(=O)c2ccccc2Cl)cc1C | 10 | . | . | . | . | . | .
COc1ccc(CCn2c(C3CCCCC3)nc3c(c(=O)c4ccccc4n3C)c2=O)cc1 | 81* | 68* | . | . | ? | ? | 50* | Full FLuc ctr=45*
NS(=O)(=O)c1ccc(Nc2c([N+](=O)[O-])cncc2[N+](=O)[O-])cc1 | 8 | 6 | 2 | . | -10 | 36 | .
Cc1cccc(Nc2nc(N)c([N+](=O)[O-])c(N3CCC(C)CC3)n2)c1 | 11 | -6 | 10 | 15 | 9 | 15 | .
COC(=O)c1cc(S(=O)(=O)NCc2cccs2)c[nH]1 | 5 | -10 | -5 | . | 1 | -24 | .
NC(=O)CSc1nc(C23CC4CC(CC(C4)C2)C3)nc2ccccc12 | 60* | 3 | -8 | 14 | 55 | 27 | 38 | Full FLuc ctr=45*
CCOc1cc(/C=C2\COc3ccccc3C2=O)cc(Br)c1OCC(=O)N(C)C | 97* | -1 | 100* | . | 61 | -17 | 74* | Full FLuc ctr=59*
C=CCn1c(SCc2cc([N+](=O)[O-])cc3c2OCOC3)nc2cc(C(=O)O)ccc2c1=O | -16 | 9 | -10 | . | -4 | 14 | .
CC(C)(C)CN1CCN(Cc2nc(-c3ccc(F)cc3)cs2)CC1CCO (stereo not given) | 3 | 1 | 7 | . | 29 | -28 | .
c1cncc(-c2ccc3ncnc(NCc4ccc5c(c4)OCO5)c3c2)c1 | 42 | . | -2 | . | . | . | .
CCN(CC)CCN1C(=O)/C(=C\c2ccc(Cl)c([N+](=O)[O-])c2)SC1=Nc1ccc(OC)cc1 | 100* | 13 | -1 | . | ? | 57* | 98* | Full FLuc ctr=0
COc1ccc(-c2oc3cccnc3c2C#CC2(O)CCCCC2)cc1 | 52* | 57* | 3 | . | 36 | 18 | 39
COc1cc(C2CC(c3cccs3)=NN2C(=O)CCl)ccc1OC(F)F (stereo not given) | 99* | 2 | . | . | 34 | 61* | 100* | Full FLuc ctr=51*
Cc1c(Cl)cccc1NC(=S)N=Nc1c(O)n(CN2CCOCC2)c2ccccc12 | 82* | . | 46 | 98* | 61 | 63* | 63* | Full FLuc ctr=51*
Cc1c(C(=O)Nc2ccc(Nc3ccccc3)cc2)cccc1[N+](=O)[O-] | 14 | -2 | 10 | . | 54 | 15 | .
CCOC(=O)c1c(NC(=S)NC(=O)c2cnn(CC)c2)sc2c1CCC(C)C2 (stereo not given) | 54* | 8 | -6 | 1 | -2 | 5 | 8
SMILES | Mdm2 MdmX PPI | SKKanGAS inh | Beta apoptosis | Lmaj promast | CSC inhib | T cruzi repl | Mdm2 MdmX conf | others
O=S(=O)(c1ccc(-c2csc(Nc3ccc(Br)cc3)n2)cc1)N1CCCC1 | 46 | 16 | 11 | -3 | 12 | 31 | .
COc1ccccc1NC(=O)c1c(Nc2ccccc2C)sc(C(=O)Nc2cccc(Cl)c2)c1N | 75* | 26 | . | 19 | 74 | 13 | 27
COc1cccc(-c2nn(C)c3sc(C(=O)NCc4ccccn4)cc23)c1 | 55* | -2 | -13 | 10 | -14 | 7 | 41* | Full FLuc ctr=77*
Cc1cc(SCC(=O)c2cccs2)nc2c(C)cccc12 | 3 | -9 | -3 | -3 | . | 30 | .
Cc1cccc(C(=O)NCC(=O)OCC(=O)N(C)CC(=O)Nc2ccc(F)cc2)c1 | -5 | 5 | 1 | . | 1 | 0 | .
CC1=C(C)CC(C(=O)Nc2ccc(C(=O)N3CCOCC3)cc2)C(C(=O)O)C1 (stereo not given) | -8 | -3 | -1 | -3 | 9 | 2 | .
Nc1c(Cl)cc(-c2csc(N3CCCC3c3nc4cc(Cl)c(Cl)cc4n3CCCO)n2)cc1Cl (stereo not given) | 33 | 12 | -6 | . | 9 | 21 | .
Cn1c(SCC(=O)Nc2cccc(Br)c2)nnc1-c1cc2ccccc2o1 | 63* | 1 | -2 | -3 | . | -5 | -19
COc1ccc(CCNC(=O)COC(=O)CCC(=O)c2ccc(F)cc2)cc1 | -27 | -5 | 2 | 1 | -5 | -11 | .
CC(c1ccccc1)C1CC(=O)N(Cc2ccccc2)C1=O (stereo not given) | 13 | 5 | -7 | -6 | . | 9 | .
COc1nccc(-c2ccc(F)cc2)c1C#N | 4 | 15 | -4 | -2 | -14 | 3 | .
COc1cc(/C=C/c2ccc3cccc(O)c3n2)cc(Br)c1OC | 93* | 100* | 44 | . | 52 | 72* | 11
COc1cc(/C=C/[N+](=O)[O-])ccc1OCc1cccc(C(=O)O)c1 | 55* | 16 | . | -6 | . | -26 | 47* | Full FLuc ctr=35
N#Cc1ccc(OCC(=O)N(C2CCCCC2)C2CCS(=O)(=O)C2)cc1 (stereo not given) | 25 | . | -3 | . | . | . | .
COC(=O)c1cccc(NC(=O)c2ccc3c(c2)C(=O)N(Cc2cccnc2)C3=O)c1C | 2 | 6 | 0 | . | -17 | -4 | .
CCN(C(=O)c1ccc2c(Cl)c3c(nc2c1)CCC3)c1ccc(C)c(C)c1 | 53* | 27 | 11 | 20 | . | 28 | 43* | Full FLuc ctr=82*
O=C(Cc1ccccc1)Nc1ncnc2c1C(c1ccccc1)c1c(ccc3ccccc13)O2 (stereo not given) | 90* | . | 13 | . | 42 | . | 23
